Screens: PubChem, The Scripps Research Institute Molecular Screening Center
Most compounds without a hit are left out; they make up all but 4.5% or so of the library.
CHO parental Ca – signal in parental CHO cells, OX1R antagonist counter-screen; parental CHO-K1, ATP-induced calcium, Fluo-8 fluorescence; inhibition, % at 5.6 µM; 330,000 compounds, 0.63% hits;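 active = inhibition above that plate's mean sample inhibition plus 3 SD, cut at about 26% in these data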;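 note: 0% = ATP-challenged DMSO wells and 100% = DMSO wells without ATP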
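Material: parental CHO cells / Compound: single nominal dose of 5.6 µM per compound / Signal: Fluo-8 fluorescence / Replicates: singlicate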
TAAR1 agonist – agonists of human TAAR1; Q96RJ0; CHO RD-HGA16 TAAR1, Fluo-8 calcium fluorescence; vehicle wells 0%, saturating PEA agonist 100%; activation, % at 3 µM; 360,000 compounds, 0.99% hits; AID 624467;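 active = activation above the mean activation of all test compounds in the run plus 3 SD, cut at about 38% in these data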
Target sequence (Q96RJ0 whole entry, looked up): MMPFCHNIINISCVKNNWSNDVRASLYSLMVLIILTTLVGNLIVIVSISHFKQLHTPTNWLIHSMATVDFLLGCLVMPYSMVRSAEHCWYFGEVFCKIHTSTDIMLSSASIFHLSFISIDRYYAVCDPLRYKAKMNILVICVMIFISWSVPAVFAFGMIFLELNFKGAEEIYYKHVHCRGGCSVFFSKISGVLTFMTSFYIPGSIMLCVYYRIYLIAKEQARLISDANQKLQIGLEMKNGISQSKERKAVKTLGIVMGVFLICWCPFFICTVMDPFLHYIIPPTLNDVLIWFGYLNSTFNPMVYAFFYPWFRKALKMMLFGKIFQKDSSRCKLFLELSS
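Test system: RD-HGA16 (CHO) cells co-expressing Gα16 and hTAAR1 | Doses: Single dose, 3 µM | Schedule: 17-24 h seeding, 75 min 37 °C dye, 30 min RT | Evaluation: % activation from peak over basal fluorescence ratio, DMSO-to-PEA scaled | Technique: Kinetic Fluo-8 calcium fluorescence | Benchmarks: Low control DMSO, high control PEA (EC100)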
TAAR1 antag – antagonists of human TAAR1; inhibition, % at 3 µM; AID 624466; 360,000 compounds, 1.5% hits; CHO RD-HGA16 TAAR1, Fluo-8 calcium fluorescence, antagonist;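 active = inhibition above a per-plate cutoff, the mean inhibition of test compounds on that plate plus 3 SD, cut at about 49% in these data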;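 note: 0% = DMSO plus EC80 beta-PEA response and 100% = DMSO alone without agonist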
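Material: RD-HGA16 CHO cells with stable hTAAR1 and Gα16; Dosing: single nominal final test compound concentration of 3 µM; Schedule: seeding 17-24 h prior, 75-min 37 °C, 30-min RT dye loading; Detection: kinetic Fluo-8 calcium fluorescence measurement; Measure: % inhibition from peak post-agonist over basal fluorescence ratio; Benchmarks: vehicle and agonist controls.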
OX1R antag-1 – OX1R (human) antagonism; O43613; OX1R-expressing cells, FRET antagonist read-out; inhibition, % at 6.6 µM; 330,000 compounds, 1.8% hits; in the data active = inhibition mostly above about 38%, no sharp cut-off; inactive = mostly below about 40%;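 note: 0% = agonist challenge alone and 100% = reference antagonist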
OX1R antag-2 – antagonists of human orexin 1 receptor | O43613 | CHO/OX1R cells, Fluo-8 calcium fluorescence, orexin A | inhibition, % at 5 µM | 330,000 compounds, 0.43% hits | AID 434989;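 active = inhibition above its plate's threshold, mean inhibition of all tested compounds on the plate plus 3 SD, cut at about 37% in these data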;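 note: 0% = orexin A challenge wells and 100% = SB-334867-A antagonist wells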
GPR7 antagonist – blocks human GPR7 receptor signaling | P48145 | GPR7-expressing cells, fluorescence antagonist assay | inhibition, % at 4.4 µM | 290,000 compounds, 1.1% hits | AID 1861; in the data active = inhibition above about 16%, passing the limit was not always enough;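 note: cells stimulated with the agonist NPW; 0% = agonist with vehicle and 100% = vehicle without agonist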
Target sequence (P48145 whole entry, looked up): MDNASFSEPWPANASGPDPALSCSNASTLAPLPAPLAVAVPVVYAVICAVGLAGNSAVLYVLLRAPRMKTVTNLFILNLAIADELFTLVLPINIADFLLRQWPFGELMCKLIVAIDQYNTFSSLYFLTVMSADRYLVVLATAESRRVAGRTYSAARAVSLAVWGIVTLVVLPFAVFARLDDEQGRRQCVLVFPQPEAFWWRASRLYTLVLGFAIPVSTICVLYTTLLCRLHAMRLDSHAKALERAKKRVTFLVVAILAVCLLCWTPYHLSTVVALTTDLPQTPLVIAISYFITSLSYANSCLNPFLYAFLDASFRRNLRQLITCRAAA
TAAR1 ag confirm – human TAAR1 agonism, confirmed. AID 651783. shares compounds with TAAR1 agonist. 2,400 compounds, 82% hits. activation, % at 3 µM. CHO RD-HGA16 TAAR1, Fluo-8 calcium fluorescence; scaled: DMSO 0%, maximal phenethylamine 100%;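 active = activation above a cutoff set at the run's mean compound activation plus 3 SD, cut at about 39% in these data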
Ga16 nonsel ag – counter-screen for TAAR1 agonists: nonselective agonists in parental cells; shares compounds with TAAR1 agonist; CHO-Ga16 parental, Fluo-8 calcium fluorescence; normalized to maximal ATP response, DMSO zero; activation, % at 3 µM; 2,400 compounds, 50% hits;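 active = activation above the run cutoff, the mean activation over all tested wells plus 3 SD, cut at about 12% in these data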;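 note: 0% = DMSO wells and 100% = maximal ATP response on the peak over basal ratio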
TAAR1 desens – human TAAR1 agonist that also desensitizes the receptor. shares compounds with TAAR1 agonist. 2,400 compounds, 46% hits. AID 651951. inhibition, % at 3 µM. CHO RD-HGA16 hTAAR1, Fluo-8 calcium, beta-PEA response inhibition;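 active = inhibition above the run cutoff, the mean inhibition of all test compounds plus 3 SD, cut at about 49% in these data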;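 note: beta-PEA stimulus applied at its EC80; loss of beta-PEA calcium signal after compound pretreatment read as receptor desensitization; 0% = DMSO with beta-PEA at EC80 and 100% = DMSO alone without agonist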
Ga16 antag count – counter-screen for TAAR1 agonists: nonselective Ga16 antagonists; shares compounds with TAAR1 agonist; CHO-Ga16 ATP-induced calcium, Fluo-8 fluorescence; inhibition, % at 3 µM; 2,400 compounds, 39% hits; AID 651952;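 active = inhibition above the plate's mean compound inhibition plus 3 SD, computed per plate, cut at about 22% in these data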;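 note: 0% = EC80 ATP with DMSO and 100% = DMSO wells without ATP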
Active calls of the source: *; · = no result shown.

SMILES | CHO parental Ca | TAAR1 agonist | TAAR1 antag | OX1R antag-1 | OX1R antag-2 | GPR7 antagonist | TAAR1 ag confirm | Ga16 nonsel ag | TAAR1 desens | Ga16 antag count
O=C(COC(=O)Cc1ccc([N+](=O)[O-])cc1)NCc1ccc2c(c1)OCO2 | -1 | -1 | 10 | 20 | -5 | · | · | · | · | ·
Cc1cccc(C(=O)NC(=S)Nc2c(C)n(C)n(-c3ccccc3)c2=O)c1 | -10 | 2 | 3 | 0 | -16 | -10 | · | · | · | ·
CCOC(=O)C1(C)CCCN1C(=O)c1ccc2ccccc2c1 (stereo not drawn) | · | 0 | -26 | · | · | · | · | · | · | ·
Cc1ccc(Nc2cc(C)c3c(O)cccc3n2)cc1C | 14 | 98* | 54* | 4 | 10 | 6 | 96* | 28* | 87* | 25*
Cc1ccc(-c2noc(CCC(=O)Nc3ccc4c(c3)OCO4)n2)cc1 | 25 | 83* | 80* | 45 | 26 | -10 | 3 | 6 | 14 | 24*
COc1cc(Cl)ccc1OC1(C)CCN(Cc2cccc(OC)c2OC)C1 (stereo not drawn) | · | 5 | -25 | · | · | · | · | · | · | ·
COc1ccc(CN(C)C(=O)[C@@H](Cc2ccccc2)NC(=O)[C@H]2O[C@@H](n3ccc(N)nc3=O)[C@H](O)[C@@H]2O)cc1OC | · | -1 | -13 | · | · | · | · | · | · | ·
O=C(Nc1ccc(Cn2ccnc2)cc1)c1cccc(C(F)(F)F)c1 | · | 42* | 31 | · | · | 4 | 57* | 0 | 36 | 10
CSc1ccc(CN(C)C(=O)C(c2ccccc2)c2ccccc2)cc1 | -31 | 0 | 7 | -6 | 1 | -6 | · | · | · | ·
Nc1nc(Nc2ccccc2)nc(NCc2ccco2)c1[N+](=O)[O-] | -22 | 20 | 21 | 26 | -43 | -25 | · | · | · | ·
CCN(CC)c1ccc(/C=N/O)cc1 | 10 | -2 | -3 | 2 | -20 | -15 | · | · | · | ·
Cc1cccc(C)c1NC(=O)C1c2ccccc2OCC(=O)N1CCCN1CCOCC1 (stereo not drawn) | · | 1 | 3 | · | · | · | · | · | · | ·
O=C(Nc1ccc2c(c1)OCO2)c1cc2n(n1)C(C(F)(F)F)CC(c1ccccc1)N2 (stereo not drawn) | 20 | 32 | 36 | 12 | -7 | -14 | · | · | · | ·
COc1ccccc1-c1ccc2c(c1)C(C)(Cc1cccc(C#N)c1)C(=O)N2 (stereo not drawn) | · | 1 | 5 | · | · | · | · | · | · | ·
CSc1ccccc1NC(=O)CN(C)CC(=O)c1c(C)[nH]c2ccccc12 | -20 | 7 | 5 | 28 | 11 | · | · | · | · | ·
CCOC(=O)[C@]12CCC=C1N(CCC1=CCCCC1)C(=O)[C@H](CC(=O)NCCc1ccccc1OC)C2 | · | · | · | · | · | · | · | 1 | · | -9
Cc1nn(CC(=O)NCCC2=CCCCC2)c(C)c1[N+](=O)[O-] | -13 | 1 | -17 | 8 | -16 | · | · | · | · | ·
COc1ncc(-c2ccc(N3C(c4ccsc4)=Cc4ccc(F)cc4C3CC(C)=O)cc2)cn1 (stereo not drawn) | · | 1 | -1 | · | · | · | · | · | · | ·
Cc1cc(C(=O)CCl)c(C)n1CCc1ccccc1 | -22 | 64* | 47 | 11 | -23 | 2 | 71* | 7 | 66* | 7
COc1ccc(CN(C)C(=O)/C=C/c2ccc(S(=O)(=O)N3CCCCCC3)cc2)cc1 | -15 | 15 | 29 | -1 | 3 | · | · | · | · | ·
Cc1cc(Nc2ccc(Cl)cc2)nc(NCc2ccccc2)n1 | 20 | 55* | -8 | 26 | -2 | 4 | 81* | 35* | 53* | 29*
O=C(Cn1cnc2ccccc21)NCc1ccccc1 | -16 | 3 | 8 | 2 | 13 | -14 | · | · | · | ·
Cc1cc(C)cc(OCC(=O)Nc2ccc3c4c(cccc24)CC3)c1 | -6 | 102* | 81* | 7 | 0 | 4 | 34 | 0 | 21 | 1
Cc1ccc(NS(=O)(=O)c2ccc(C(=O)N3CC(C)CC(C)C3)cc2)cc1 (stereo not drawn) | 64* | 141* | 102* | 0 | 63* | · | 128* | 91* | 106* | 89*
N#Cc1ccccc1NC(=O)CN(Cc1ccccc1)Cc1ccccc1 | -29 | 0 | 14 | 15 | -47 | -19 | · | · | · | ·
SMILES | CHO parental Ca | TAAR1 agonist | TAAR1 antag | OX1R antag-1 | OX1R antag-2 | GPR7 antagonist | TAAR1 ag confirm | Ga16 nonsel ag | TAAR1 desens | Ga16 antag count
O=C(Cc1nnc(NC(=O)Nc2ccc(F)cc2)s1)Nc1ccccc1 | 9 | 54* | 20 | 7 | 6 | 2 | 65* | 13* | 68* | 9
Cc1c(Cl)cccc1NC(=O)Nc1ccc(C(N)=O)cc1 | -7 | 52* | -8 | 20 | 7 | -5 | 60* | 1 | 24 | 9
Cc1[nH]c2ccccc2c1CC(=O)Nc1ccc(Nc2cccnc2)c(Br)c1 | · | 1 | 14 | · | · | · | · | · | · | ·
COC(=O)CCCCCCCCC(=O)Nc1nc2ccccc2s1 | -17 | 50* | 2 | 51 | -36 | 4 | 76* | 37* | 18 | 5
FC(F)Oc1ccccc1NC(=S)NCCc1ccccc1 | -18 | 51* | -14 | 4 | -20 | · | 77* | 5 | 35 | 5
NC(Cc1ccc(C(F)(F)F)cc1)c1csc(NC(=O)Nc2ccccc2)n1 (stereo not drawn) | · | 50* | 37 | · | · | · | 61* | 40* | 63* | 53*
CC(=O)Nc1cccc(-c2ccnc3c2CC(C(=O)Nc2cccc(N(C)C)c2)O3)c1 (stereo not drawn) | · | 9 | 12 | · | · | · | · | · | · | ·
COC(=O)c1sc(NC(=S)NC(=O)c2ccccc2C)nc1C | -11 | 43* | 29 | 15 | -20 | -6 | 83* | 54* | 61* | 34*
CCN(CC)c1ccc(/C=N/NC(=O)Cc2nnc(NC(=O)Nc3ccccc3)s2)cc1 | -12 | 57* | 21 | 6 | -10 | -19 | 50* | 0 | 36 | 11
Cc1ccc(CNC(=O)c2cccnc2Sc2cccc(Cl)c2)cc1 | -11 | 73* | 30 | 5 | -3 | 0 | 82* | 40* | 47 | 35*
Fc1ccc(Nc2nc(NCc3ccco3)c3ccccc3n2)cc1 | 9 | 70* | 43 | 4 | 17 | 3 | 40* | 23* | 49* | 39*
Cc1nc2ncnn2c(N2CCN(C(c3ccccc3)c3ccccc3)CC2)c1C | 16 | 49* | 39 | 1 | -5 | -4 | 27 | 15* | 17 | 9
CC(=NCCc1ccccc1)C1=C(O)CCC1=O | -9 | 105* | 74* | 5 | -14 | -2 | 98* | 1 | 73* | 8
